This is an account of results in ChEMBL document CHEMBL1129788, “Synthesis and biological activity of 3- and 5-amino derivatives of pyridine-2-carboxaldehyde thiosemicarbazone” (J Med Chem, 1996).

Each structure is given as a SMILES string. Bounds are passed on as bounds.

One experiment has as its system L1210. Nature of the experiment: Compound was tested for inhibition of L1210 cells growth in culture. Type of experiment: functional, cell-based. The conditions noted are these: Mus musculus. The gist of the method:
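L1210 cells seeded at 2000/well; test agents added 24 h later at various concentrations (at least five per agent). Growth read colorimetrically after adding phenazine methosulfate, with 2-3 h incubation at 37 °C and reading at 492 nm. IC50 is the concentration giving 50% growth inhibition.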

The test system of experiment [1] is Mus musculus. Put plainly: Average change in body weight from onset to termination of therapy(daily dosage 40 mg/kg). In kind it is functional.
Experiment [2] deals with Mus musculus. Nature of the experiment: T/C(100) represents the ratio of the survival time of treated to control animals x 100(daily dosage 60 mg/kg). Type of experiment: functional.
For experiment [3], the species on record is Mus musculus. Nature of the experiment: Long time survivors(out of 5) are the number of mice that survived for > 60 days relative to the total number of treated mice. In kind it is functional.
Experiment [4] has as its target T1, Ribonucleoside-diphosphate reductase subunit M2 (Homo sapiens, UniProt P31350).
T1 sequence (P31350 whole entry): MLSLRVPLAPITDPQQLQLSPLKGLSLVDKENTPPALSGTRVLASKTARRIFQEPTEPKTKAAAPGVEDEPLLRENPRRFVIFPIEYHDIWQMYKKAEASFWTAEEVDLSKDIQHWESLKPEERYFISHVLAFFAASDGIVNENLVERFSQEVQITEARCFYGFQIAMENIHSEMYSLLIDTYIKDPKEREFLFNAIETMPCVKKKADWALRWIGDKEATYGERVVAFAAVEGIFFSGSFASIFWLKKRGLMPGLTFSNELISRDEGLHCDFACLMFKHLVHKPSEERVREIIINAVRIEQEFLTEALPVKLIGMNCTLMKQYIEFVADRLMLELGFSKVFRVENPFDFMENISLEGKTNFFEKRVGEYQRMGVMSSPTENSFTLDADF
Nature of the experiment: Inhibitory activity against CDP reductase. The procedure, abridged:
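Ribonucleoside diphosphate reductase prepared as non-heme iron and effector-binding subunits. IC50 is 50% inhibition, the mean of two separate determinations.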

Experiment [5] relates to Mus musculus. Nature of the experiment: Average survival time includes only those mice that died prior to day 60(daily dosage 40 mg/kg). Type of experiment: functional.
For experiment [6], the system named is Mus musculus. Put plainly: T/C(100) represents the ratio of the survival time of treated to control animals x 100(daily dosage 40 mg/kg). In kind it is functional.
The test system of experiment [7] is Mus musculus. Nature of the experiment: Average survival time includes only those mice that died prior to day 60(daily dosage 40 mg/kg).
In experiment [8] the test system is Mus musculus. Nature of the experiment: T/C(100) represents the ratio of the survival time of treated to control animals x 100(daily dosage 80 mg/kg). Type of experiment: functional.
The subject of experiment [9] is Mus musculus. Put plainly: Average survival time includes only those mice that died prior to day 80(daily dosage 40 mg/kg). Type of experiment: functional.
Experiment [10] has as its system Mus musculus. Nature of the experiment: Average survival time includes only those mice that died prior to day 60(daily dosage 80 mg/kg).
Experiment [11] relates to Mus musculus. Put plainly: Average survival time includes only those mice that died prior to day 60(daily dosage 60 mg/kg).
Where [12] appears, read: dose 60 mg/kg, in the assay text read “daily dosage 60 mg/kg” for “daily dosage 40 mg/kg”.
Setting [13] is: dose 80 mg/kg, in the assay text read “daily dosage 80 mg/kg” for “daily dosage 40 mg/kg”.

Regarding `CNc1ccc(/C=N/N=C(/N)S)nc1`, the IC50 amounted to 2.4 µM with L1210 and 1.3 µM in [4]. Moreover, the Weight in the experiment with Mus musculus [1] (setting [12]) was -4.4%. Also, the T/C in the experiment on Mus musculus [2] is on record as 223. Also, the Survivors in the experiment filed under Mus musculus [3] came to 0. Also, the Average survival in the experiment with Mus musculus [5] is 17.8 days.
`CCCCNc1ccc(/C=N/N=C(/N)S)nc1`: the figures for the IC50 (with L1210; in experiment [4]) were 7.8 µM and 2.5 µM, respectively. The Weight in the experiment with Mus musculus [1] (dose 40 mg/kg) is listed as -4%. Also, the T/C in the experiment with Mus musculus [6] came to 115. Also, the Survivors in the experiment filed under Mus musculus [3] came out at 0. In the experiment on Mus musculus [7], this compound returned an Average survival of 9.2 days.
Regarding `C=CCNc1ccc(/C=N/N=C(/N)S)nc1`, the IC50 with L1210 came out at 4.4 µM; in [4], 1.4 µM. The T/C in the experiment on Mus musculus [2] is listed as 215. Moreover, the Survivors in the experiment listed under Mus musculus [3] was found to be 0. The Average survival in the experiment on Mus musculus [5] worked out at 17.2 days.
As for `N/C(S)=N/N=C/c1cc(CN2CCOCC2)c(N)cn1`, the values for the IC50 (with L1210; in experiment [4]) were over 10 µM and 11 µM, respectively. Further, the Weight in the experiment with Mus musculus [1] (dose 40 mg/kg) was -3.5%. Also, the T/C in the experiment with Mus musculus [6] turned out to be 125. The compound further had a Survivors in the experiment filed under Mus musculus [3] of 0. Also, the Average survival with Mus musculus [7] amounted to 10 days.
As for `NCc1ccc(/C=N/N=C(/N)S)nc1`, the IC50 with L1210 was 2.1 µM; in experiment [4] it was 2.5 µM. Further, in the experiment with Mus musculus [1] (setting [13]), the Weight is given as -2.4%. Also, the T/C with Mus musculus [8] is given as 168. In the experiment filed under Mus musculus [3], this compound had a Survivors of 1. The compound further yielded an Average survival in the experiment on Mus musculus [9] of 13.4 days.
In the case of `CCNc1ccc(/C=N/N=C(/N)S)nc1`, the IC50 in the experiment on L1210 is 3.4 µM; in experiment [4] it was 1 µM. In addition, the Weight with Mus musculus [1] (setting [13]) is reported as -3.4%. The T/C in the experiment with Mus musculus [8] is 204. The compound further had a Survivors in the experiment listed under Mus musculus [3] of 0. The compound also registered an Average survival in the experiment with Mus musculus [10] of 16.3 days.
Turning to `N/C(S)=N/N=C/c1ncc(N)cc1N`, the IC50 in the experiment with L1210 was determined as 1.1 µM; in experiment [4] it was 9 µM. Besides, the Weight with Mus musculus [1] (setting [12]) is recorded as -17.1%. Also, the T/C in the experiment with Mus musculus [2] came to 135. In the experiment filed under Mus musculus [3], the Survivors is given as 2. In the experiment on Mus musculus [5], this compound yielded an Average survival of 10.8 days.
Turning to `CCCNc1ccc(/C=N/N=C(/N)S)nc1`, the IC50 worked out at 5.1 µM in the experiment on L1210 and 1.4 µM in experiment [4]. For the same compound, the Weight in the experiment with Mus musculus [1] (setting [12]) was -5.2%. For the same compound, the T/C in the experiment on Mus musculus [2] was 146. Moreover, the Survivors in the experiment listed under Mus musculus [3] is 0. The same compound showed an Average survival in the experiment on Mus musculus [11] of 11.7 days.
As to `CNc1cccnc1/C=N/N=C(/N)S`, the IC50 was 1.5 µM with L1210 and 1 µM in [4]. Besides, the Weight in the experiment on Mus musculus [1] (dose 40 mg/kg) is given as -2.9%. For the same compound, the T/C with Mus musculus [6] is 148. Also, the Survivors in the experiment listed under Mus musculus [3] is reported as 0. In the experiment with Mus musculus [7], this compound registered an Average survival of 11.8 days.
As to `C=CCNc1cccnc1/C=N/N=C(/N)S`, the IC50 in the experiment on L1210 is over 10 µM; in experiment [4], 1.7 µM. Moreover, the Weight in the experiment with Mus musculus [1] (setting [13]) is reported as -2.6%. For the same compound, in the experiment with Mus musculus [8], the T/C was determined as 126. The compound also came in with a Survivors in the experiment filed under Mus musculus [3] of 0. In the experiment with Mus musculus [10], this compound registered an Average survival of 10.1 days.
